The source of these data is ChEMBL document CHEMBL1158184, “Synthesis and anti-CVB 3 evaluation of substituted 5-nitro-2-phenoxybenzonitriles” (Bioorg Med Chem Lett, 2008).

Assay [1] relates to Coxsackievirus B3. Kind of assay: Antiviral activity against Coxsackievirus B3 assessed as reduction of virus-induced cytopathogenicity after 3 days by MTS assay. The assay is classed as functional, organism-based. Conditions: Enterovirus B, 72 h. Put shortly:
(§1)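 MTS-based CPE reduction assay. Confluent cell monolayers were infected with 100 CCID50 of virus and left 2 h at 37 °C for adsorption, then the inoculum was removed and serial compound dilutions were added. MTS/PMS was added for 2 h and OD was read at 498 nm. EC50 was derived from %CPE relative to uninfected and infected untreated controls.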
A general note: Cytopathic effects are the visible damage that an infection or toxin causes in cultured cells.

In assay [2] the test system is enterovirus D68. Kind of assay: Antiviral activity against Enterovirus 68 in human MRC5 cells. The assay is classed as functional. Put shortly: as §1
Assay [3] deals with Coxsackievirus B1. Kind of assay: Antiviral activity against Coxsackievirus B1 in african green monkey Vero cells. Format: functional. The method, boiled down: as §1
Assay [4] concerns Coxsackievirus B6. Kind of assay: Antiviral activity against Coxsackievirus B6 in african green monkey Vero cells. The assay is classed as functional. The method, boiled down:
as §1

Assay [5] has as its system Coxsackievirus A24. Kind of assay: Antiviral activity against Coxsackievirus A24 in human MRC5 cells. Format: functional. The method, boiled down: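 MTS-based CPE-reduction assay. Confluent monolayers were infected with 100 CCID50 of virus and adsorbed for 2 h at 37 °C; virus was then removed and serial compound dilutions added. Cultures were incubated 3 days at 37 °C until complete CPE in the untreated virus control. After MTS/PMS for 2 h, OD was read at 498 nm, %CPE calculated against uninfected and infected-untreated controls, and EC50 derived.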

Assay [6] has as its system Coxsackievirus B2. Kind of assay: Antiviral activity against Coxsackievirus B2 in african green monkey Vero cells. The assay is classed as functional. Put shortly:
as §1

Assay [7] concerns Echovirus E9. Kind of assay: Antiviral activity against Echovirus 9 in human MRC5 cells. Format: functional. The method, boiled down:
as §1

In assay [8] the test system is Coxsackievirus B5. Kind of assay: Antiviral activity against Coxsackievirus B5 in african green monkey Vero cells. Format: functional. The method, boiled down:
as §1

Assay [9] relates to Coxsackievirus B4. As to the kind of experiment: Antiviral activity against Coxsackievirus B4 in african green monkey Vero cells. The assay is classed as functional. The method, boiled down:
as §1

The subject of assay [10] is Echovirus E11. Kind of assay: Antiviral activity against Echovirus 11 in human MRC5 cells. The assay is classed as functional. Put shortly:
as §1

Turning to `COc1ccccc1Oc1ccc([N+](=O)[O-])cc1C#N`, the IC50 in assay [1] turned out to be 54 µM.

Consider `N#Cc1cc([N+](=O)[O-])ccc1Oc1cccc(Cl)c1Cl`, for which the Activity in assay [2] was over 323 µM; in assay [3], 3.3 µM; in [4], 10 µM; in assay [5], over 309 µM; in assay [6], 8.6 µM; in assay [7], over 323 µM. For the same compound, the Activity in assay [8] was 4.8 µM; in assay [9], 17 µM; in [10] it was over 323 µM. For the same compound, the IC50 in assay [1] is 4.9 µM.

As for `N#Cc1cc([N+](=O)[O-])ccc1Oc1ccccc1Br`, the IC50 in [1] is over 143 µM.

With `CS(=O)(=O)c1ccc(Oc2ccc([N+](=O)[O-])cc2C#N)cc1`, in [1], the concentration for half-maximal inhibition (IC50) is 174 µM.

For `N#Cc1cc([N+](=O)[O-])ccc1Oc1ccccc1`, the Activity was over 416 µM in assay [2]; 6.9 µM in assay [3]; 19 µM in assay [4]; over 240 µM in assay [5]; 17 µM in assay [6]; over 416 µM in [7]. For the same compound, the Activity was 10 µM in assay [8], 26 µM in assay [9] and over 416 µM in assay [10]. Moreover, in [1], the IC50 is 8.7 µM.

As to `COc1ccc(Oc2ccc([N+](=O)[O-])cc2C#N)cc1`, the IC50 in assay [1] was 46 µM.

`N#Cc1cc([N+](=O)[O-])ccc1Oc1ccccc1Cl`: the Activity in assay [2] was found to be 22 µM; in assay [3], 5.6 µM; in assay [4], 8.1 µM; in [5] it was 23 µM; in assay [6], 6.2 µM; in assay [7], 35 µM. For the same compound, the figures for the Activity in assay [8], in assay [9] and in [10] were 3.1 µM, 14 µM and 35 µM, respectively. Besides, the IC50 in [1] was found to be 6.9 µM.

With `N#Cc1ccc(Oc2ccc([N+](=O)[O-])cc2C#N)cc1`, in [1], the IC50 worked out at 4.1 µM.

Consider `CC(=O)c1ccc(Oc2ccc([N+](=O)[O-])cc2C#N)cc1`, for which, in assay [1], the concentration for half-maximal inhibition (IC50) is 35 µM.

Take `N#Cc1cc([N+](=O)[O-])ccc1Oc1ccc(Cl)cc1Cl`: the IC50 in [1] is 13 µM.

Take `COc1cccc(Oc2ccc([N+](=O)[O-])cc2C#N)c1`: in [1], the IC50 turned out to be 12 µM.

For `N#Cc1cc([N+](=O)[O-])ccc1Oc1ccc(Cl)cc1`, the Activity in assay [2], in [7] and in assay [10] was over 364 µM in each case. In addition, in [1], the IC50 is 5 µM.

Take `Cc1ccc(Oc2ccc([N+](=O)[O-])cc2C#N)cc1`: the IC50 in assay [1] was 6.2 µM.

For the compound `N#Cc1cc([N+](=O)[O-])ccc1Oc1ccc(Br)cc1`, the IC50 in assay [1] amounted to 5.7 µM.

`CSc1ccc(Oc2ccc([N+](=O)[O-])cc2C#N)cc1`: the IC50 in assay [1] was found to be 93 µM.

For the compound `N#Cc1cc([N+](=O)[O-])ccc1Oc1cc(Cl)cc(Cl)c1`, the IC50 in [1] is over 81 µM.

As to `N#Cc1cc([N+](=O)[O-])ccc1Oc1ccc(Cl)c(Cl)c1`, the Activity in [2] was 12 µM; in assay [3], 15 µM; in assay [4] it was 12 µM; in [5], 1.8 µM; in assay [6], 15 µM; in assay [7], over 324 µM. Besides, the results for the Activity in assay [8], in assay [9] and in assay [10] were 18 µM, 17 µM and 6.7 µM, respectively. Besides, in assay [1], the IC50 came to 6.5 µM.

With `N#Cc1cc([N+](=O)[O-])ccc1Oc1cccc(Cl)c1`, the IC50 in assay [1] was found to be 4.9 µM.

As to `N#Cc1cc([N+](=O)[O-])ccc1Oc1cc(Cl)ccc1Cl`, the Activity in assay [2], in [7] and in [10] was over 323 µM each time. Further, the IC50 in assay [1] amounted to 3.8 µM.

With `N#Cc1cc([N+](=O)[O-])ccc1Oc1cccc(C(=O)O)c1`, the IC50 in assay [1] was over 352 µM.

`N#Cc1cc([N+](=O)[O-])ccc1Oc1cccc([N+](=O)[O-])c1`: in assay [1], the IC50 worked out at 38 µM.

With `Cc1cc(Oc2ccc([N+](=O)[O-])cc2C#N)ccc1Cl`, the Activity is over 346 µM in assay [2]; 4.8 µM in assay [3]; over 346 µM in [4]; 234 µM in assay [5]; 5.2 µM in [6]; over 346 µM in assay [7]. The Activity was 2.1 µM in assay [8], over 346 µM in assay [9] and over 346 µM in assay [10]. For the same compound, the IC50 in assay [1] amounted to 2 µM.

Consider `N#Cc1cc([N+](=O)[O-])ccc1Oc1cc(Cl)c(Cl)cc1Cl`, for which, in [1], the IC50 stood at 59 µM.

Take `N#Cc1cc([N+](=O)[O-])ccc1Oc1cccc(N)c1`: in [1], the IC50 worked out at 241 µM.

`N#Cc1cc([N+](=O)[O-])ccc1Oc1ccc(C(=O)O)cc1`: in [1], the IC50 was over 352 µM.

As for `N#Cc1cc([N+](=O)[O-])ccc1Oc1ccc([N+](=O)[O-])cc1`, the Activity in assay [2], in [5], in [7] and in [10] was over 350 µM throughout. Also, the IC50 in assay [1] stood at 3.3 µM.

Regarding `CC(=O)Nc1cccc(Oc2ccc([N+](=O)[O-])cc2C#N)c1`, the IC50 in assay [1] came to 121 µM.

With `CC(=O)Nc1ccc(Oc2ccc([N+](=O)[O-])cc2C#N)cc1`, the IC50 in [1] is over 336 µM.

Consider `N#Cc1cc([N+](=O)[O-])ccc1Oc1cccc(Br)c1`, for which, in [1], the IC50 came to 5 µM.

Regarding `CC(C)c1cccc(Oc2ccc([N+](=O)[O-])cc2C#N)c1`, the IC50 in assay [1] came to 40 µM.

As for `CN(C)c1cccc(Oc2ccc([N+](=O)[O-])cc2C#N)c1`, the IC50 in assay [1] came to 31 µM.

Take `CC(=O)c1cccc(Oc2ccc([N+](=O)[O-])cc2C#N)c1`: the IC50 in assay [1] amounted to 57 µM.

`N#Cc1ccccc1Oc1ccc([N+](=O)[O-])cc1C#N`: in assay [1], the IC50 was determined as 11 µM.

Take `N#Cc1cccc(Oc2ccc([N+](=O)[O-])cc2C#N)c1`: in assay [1], the IC50 was found to be 7.4 µM.

For `N#Cc1cc([N+](=O)[O-])ccc1Oc1ccc(Cl)cc1N`, in assay [1], the IC50 was over 53 µM.

Regarding `Cc1cc(Oc2ccc([N+](=O)[O-])cc2C#N)ccc1[N+](=O)[O-]`, the IC50 in assay [1] stood at 11 µM.

`N#Cc1cc([N+](=O)[O-])ccc1Oc1ccc(Br)cc1Cl`: the IC50 in assay [1] turned out to be 3.7 µM.

On to `N#Cc1ccc(Oc2ccc([N+](=O)[O-])cc2C#N)c(Cl)c1`, for which the IC50 in assay [1] was found to be 7.3 µM.

Consider `N#Cc1cc([N+](=O)[O-])ccc1Oc1ccc(Br)cc1Br`, for which, in [1], the IC50 was 6.2 µM.

With `Cc1ccc(Oc2ccc([N+](=O)[O-])cc2C#N)cc1C`, the IC50 in [1] amounted to 99 µM.

As for `Cc1ccccc1Oc1ccc([N+](=O)[O-])cc1C#N`, the IC50 in assay [1] stood at 57 µM.

Take `Cc1cccc(Oc2ccc([N+](=O)[O-])cc2C#N)c1`: the Activity was 76 µM in assay [2]; 8.9 µM in assay [3]; 22 µM in [4]; 19 µM in [5]; 11 µM in [6]; over 393 µM in [7]. Further, the results for the Activity in [8], in [9] and in [10] were 13 µM, 22 µM and over 393 µM, respectively. The IC50 in assay [1] stood at 6.4 µM.

Turning to `Cc1cc(Oc2ccc([N+](=O)[O-])cc2C#N)ccc1Br`, in assay [1], the IC50 was determined as 2.6 µM.

Take `N#Cc1cc([N+](=O)[O-])ccc1Oc1ccc(Br)c(Cl)c1`: the 50% inhibitory concentration (IC50) in assay [1] was determined as 6.7 µM.

With `Cc1cc(Cl)ccc1Oc1ccc([N+](=O)[O-])cc1C#N`, the IC50 in assay [1] was 11 µM.

As for `CCc1cc(Oc2ccc([N+](=O)[O-])cc2C#N)ccc1Cl`, in [1], the IC50 is over 330 µM.

As to `N#Cc1cc([N+](=O)[O-])ccc1Oc1ccc([N+](=O)[O-])cc1Cl`, the IC50 in assay [1] amounted to 39 µM.

Regarding `N#Cc1cc([N+](=O)[O-])ccc1Oc1ccc(N)c([N+](=O)[O-])c1`, the IC50 in assay [1] came to 10 µM.

As to `N#Cc1cc([N+](=O)[O-])ccc1Oc1ccc(Cl)c(Cl)c1Cl`, the IC50 in assay [1] was over 146 µM.

Regarding `N#Cc1cc([N+](=O)[O-])ccc1Oc1c(Cl)cc(Cl)cc1Cl`, in [1], the IC50 came to 72 µM.

For `CC(C)(C)c1ccc(Oc2ccc([N+](=O)[O-])cc2C#N)cc1`, the IC50 in assay [1] is over 338 µM.

For `N#Cc1cc([N+](=O)[O-])ccc1Oc1ccc(CO)cc1`, the IC50 in assay [1] stood at 121 µM.

Consider `N#Cc1cc([N+](=O)[O-])ccc1Oc1ccc(I)cc1`, for which the IC50 in assay [1] worked out at 5.7 µM.

In the case of `N#Cc1cc([N+](=O)[O-])ccc1Oc1cccc(NC(N)=S)c1`, the IC50 in [1] was determined as 234 µM.

For the compound `C[S+]([O-])c1ccc(Oc2ccc([N+](=O)[O-])cc2C#N)cc1` (stereo not given), the IC50 in assay [1] is 205 µM.

For `N#Cc1cc([N+](=O)[O-])ccc1Oc1ccc(Cl)cc1Br`, the IC50 in assay [1] was determined as 3.7 µM.

Consider `N#Cc1cc([N+](=O)[O-])ccc1Oc1cccc(NC(N)=O)c1`, for which, in assay [1], the IC50 is over 335 µM.

As to `N#Cc1cc([N+](=O)[O-])ccc1Oc1ccc(N)cc1`, in [1], the IC50 came to 106 µM.

On to `N#Cc1cc([N+](=O)[O-])ccc1Oc1cccc(I)c1`, for which the half-maximal inhibitory concentration (IC50) in assay [1] was found to be 5.7 µM.

With `N#Cc1cc([N+](=O)[O-])ccc1Oc1ccc(C(N)=O)cc1`, the IC50 in assay [1] was over 353 µM.

For `Cc1cc(C)cc(Oc2ccc([N+](=O)[O-])cc2C#N)c1`, the IC50 in assay [1] was over 324 µM.

What is called IC50 is the midpoint of a concentration-inhibition curve.
